Measured values collected from several papers.
Compare with care: the assays were run in different laboratories.
Target: D(2) dopamine receptor (DRD2, Homo sapiens, UniProt P14416)

Structure (SMILES) | assay | system | conditions | quantity | result
COCc1c(-c2cc3cc(C)cc(OC)c3s2)c2c(N)ncnn2c1CN1CCNC(=O)C1 | ligand displacement, radioligand | – | 10 µM | inhibition | 19%
c1ccc(C(NCCNC(c2ccccc2)c2ccccc2)c2ccccc2)cc1 | cell-free assay | – | 10 µM | inhibition | 31%
COc1ccc(C(=O)NCc2cc(C(C)C)no2)cc1OC1CCN(C)CC1 | ligand displacement, radioligand | – | 10 µM | inhibition | 18%
OC(c1ccc(F)cc1)C(F)(F)CCN1CCC(O)(c2ccc(Cl)cc2)CC1 (racemic) | ligand displacement, radioligand | – | 10 µM | inhibition | > 50%
N#CC1(c2ccccn2)CCN(Cc2cc(C(=O)O)c(=O)n3ccccc23)CC1 | cell-free assay | – | 10 µM | inhibition | -16.8%
CN(CCN1CCC(OC(=O)Nc2ccccc2-c2ccccc2)CC1)C(=O)c1ccc(CN2CCC(C(N)=O)CC2)cc1 | ligand displacement, radioligand | – | 1 µM | inhibition | -8%
c1ccc(C2(N3CCCCC3)CCCCC2)cc1 | enzyme activity, inhibitor | – | 10 µM | inhibition | 18.1%
CCN(CC)CCCC[C@H](NC(=O)[C@H](CC(C)C)NC(=O)[C@H](C)NC(=O)[C@H](Cc1ccccc1)NC(=O)c1ccc(C(C)(C)C)cc1)C(=O)N[C@@H](CO)C(=O)OC | ligand displacement, radioligand | – | 10 µM | inhibition | 40%
C[C@H](C(=O)N[C@H]1COc2ccccc2[C@@H]1S(C)(=O)=O)c1ccc(F)cc1 | cell-free assay | – | 10 µM | inhibition | -3%
CCc1ccc(OCC(=O)N2CCN(Cc3ccc4c(c3)OCO4)CC2)c(Br)c1 | enzyme activity, inhibitor | – | 10 µM | inhibition | 23.1%
COc1ccc(N=Nc2ccc3[nH]cc(CCN(C)C)c3c2)cc1 | ligand displacement, radioligand | – | 10 µM | inhibition | < 50%
Cc1c(N2CCNCC2)nc2ccc(Br)cc2c1C(=O)NC[C@H](CCC(=O)O)c1ccccc1Cl | ligand displacement | – | 10 µM | inhibition | 2.75%
COc1ccc(S(=O)(=O)N2CCCCC2)cc1C | ligand displacement, radioligand | – | 10 µM | inhibition | < 30%
Clc1ccc2c(C3CCN(CCc4c[nH]c5ccccc45)CC3)c[nH]c2c1 | ligand displacement, radioligand | – | 10 µM | inhibition | 98%
CNc1nc2cc(OCCCCN3CCC(c4cccc(Cl)c4Cl)CC3)ccc2s1 | β-arrestin recruitment, agonist | HTLA | – | Emax | < 20%
CC(C)Cn1cnc2c(N)nc3ccccc3c21 | ligand displacement, radioligand | – | 10 µM | inhibition | 14%
